{"source": "ChEMBL document CHEMBL4513216", "about": "“Probing the Open Global Health Chemical Diversity Library for Multistage-Active Starting Points for Next-Generation Antimalarials” (ACS Infect Dis, 2020)"}
{"test": "Toxicity liver stage against HepG2, at 10uM", "format": "cell-based", "parameters": "test concentration 10 uM, cell line HepG2-A16-CD81EGFP", "details": "human, HepG2-A16-CD81EGFP cells; read-out: INHIBITION", "procedure,_shortened": "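Uninfected HepG2-A16-CD81EGFP cells, 3 × 10^3 per well, 1536-well, plated on prespotted compound at 10 μM final, parasite-free screening media added to match infected plates; puromycin 10 μM positive, DMSO 0.5% negative; run in parallel with 48 h PbLuc assay at 37 °C, 5% CO2; viability by CellTiter-Glo luminescence, normalized to controls.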", "units": {"cytotoxicity at 10 µM": "%"}}
{"smiles": "CC(=O)N1CCCN(C(=O)NCCCn2cncn2)CC1", "cytotoxicity at 10 µM": -10.1}
{"smiles": "Cc1cnc(N2CCC3(CCCN(c4ccc(C)nn4)C3)C2)nc1", "note": "(configuration not stated)", "cytotoxicity at 10 µM": -20.7}
{"smiles": "CN1CCN(CCCN(C)S(=O)(=O)C2CCCCC2)CC1", "cytotoxicity at 10 µM": -9.46}
{"smiles": "CN(CCCOc1ccc(F)cc1)S(=O)(=O)c1cnn(C)c1", "cytotoxicity at 10 µM": -0.336}
{"smiles": "CCc1oc2ccc(NS(C)(=O)=O)cc2c1C(=O)OC", "cytotoxicity at 10 µM": 6.8}
{"smiles": "C[C@@H]1CN(C(=O)C2(Cn3cccn3)CC2)CC[C@@]1(O)C1CCOCC1", "cytotoxicity at 10 µM": 3.48}
{"smiles": "CCOc1cc(CN[C@@H]2COC[C@H]2Cc2cc(C)no2)ccc1O", "cytotoxicity at 10 µM": 14.8}
{"smiles": "CCOC(=O)NC(=O)CSC(C)c1ccccc1F", "note": "(configuration not stated)", "cytotoxicity at 10 µM": -15.1}
{"smiles": "CN1CC2(CCN(C(=O)C3CCC3)CC2)COc2ccccc2S1(=O)=O", "cytotoxicity at 10 µM": 10.2}
{"smiles": "Cn1c(N)nnc1SC1CCCN(c2ccccc2)C1=O", "note": "(configuration not stated)", "cytotoxicity at 10 µM": 0.296}
{"smiles": "Cc1nn(C)cc1-c1ccnc(N(C)Cc2cccs2)n1", "cytotoxicity at 10 µM": 19}
{"smiles": "CCOCCOC(C)C(=O)Nc1ccc2c(ccn2CC)c1", "note": "(configuration not stated)", "cytotoxicity at 10 µM": 3.99}
{"smiles": "Cc1nc(-c2cnn(C)c2)nc2c1CN(C(=O)c1ccc[nH]1)CC2", "cytotoxicity at 10 µM": 13}
{"smiles": "COc1ccc(C(CC(=O)NCc2n[nH]c(N)n2)c2ccccc2)cc1", "note": "(configuration not stated)", "cytotoxicity at 10 µM": 7.66}
{"smiles": "CO[C@H]1CN(C(C)C)C[C@@H]1NC(=O)c1cc(-c2ccccc2O)n[nH]1", "cytotoxicity at 10 µM": -0.247}
{"smiles": "Cc1noc2nc(C3CCN(CC4=CCCOC4)CC3)cc(C(F)F)c12", "cytotoxicity at 10 µM": 0.307}
{"smiles": "O=C(c1ccc(F)c(F)c1)N1CCCSCC1CN1CCCC1", "note": "(configuration not stated)", "cytotoxicity at 10 µM": -0.524}
{"smiles": "N#Cc1ccsc1C(=O)N1CCCCC1Cn1cccn1", "note": "(configuration not stated)", "cytotoxicity at 10 µM": 3.36}
{"smiles": "CN(c1ccncn1)C1CC2(CCN(C(=O)c3cccn3C)C2)C1", "note": "(configuration not stated)", "cytotoxicity at 10 µM": -8.05}
{"smiles": "CCCC(C)(C)NC(=O)c1ccc(CC2CC(=O)NC2=O)cc1", "note": "(configuration not stated)", "cytotoxicity at 10 µM": -19.7}
{"smiles": "CC(=O)NC[C@]1(O)CCN(C(=O)c2ccc3c(c2)OCO3)C[C@H]1O", "cytotoxicity at 10 µM": -9.91}
{"smiles": "NC(=O)N1CCCC1COC(=O)c1cc(F)ccc1F", "note": "(configuration not stated)", "cytotoxicity at 10 µM": -0.743}
{"smiles": "CC(C(=O)O)N1CC2(CCC1=O)CCN(CCc1ccccc1)CC2", "note": "(configuration not stated)", "cytotoxicity at 10 µM": -0.503}
{"smiles": "CN(Cc1cc(C2CC2)[nH]n1)Cc1cc2ccc(F)cc2[nH]c1=O", "cytotoxicity at 10 µM": 7.84}
{"smiles": "CN(CCO)c1ncc(-c2ccc(NC(=O)[C@@H]3CCCCN3)cc2)cn1", "cytotoxicity at 10 µM": 0.609}
{"smiles": "CCCC1C=CCN1C(=O)c1cc(COc2ccc3c(c2)OCO3)[nH]n1", "note": "(configuration not stated)", "cytotoxicity at 10 µM": 1.99}
{"smiles": "CSc1cccc(CN2CCn3nc(CNC(C)=O)cc3C2)c1", "cytotoxicity at 10 µM": -1.03}
{"smiles": "CCN(C)c1ncnc2c1CCN(C(=O)c1cnccn1)CC2", "cytotoxicity at 10 µM": -1.86}
{"smiles": "COc1cccc(CN2CCCC(Nc3cccc(F)c3)C2)c1O", "note": "(configuration not stated)", "cytotoxicity at 10 µM": -10.2}
{"smiles": "CN1CCN(C2CCN(Cc3noc(C4CC4)n3)CC2)C1=O", "cytotoxicity at 10 µM": 8.54}
{"smiles": "Cc1cnc(NC(=O)c2ccc(-n3ncc(C#N)c3N)cc2)s1", "cytotoxicity at 10 µM": 5.88}
{"smiles": "O=C(CCN1CCOC1=O)Nc1cnn(-c2ccccc2Cl)c1", "cytotoxicity at 10 µM": -3.39}
{"smiles": "CN(Cc1nccs1)c1nc(-c2ccccn2)nc2c1CCNCC2", "cytotoxicity at 10 µM": -14}
{"smiles": "CC(C)(C)C(=O)NCCc1cc2nc(-c3ccncc3)ccn2n1", "cytotoxicity at 10 µM": 6.66}
{"smiles": "CCc1ncc(C(=O)NCCN2CCNC2=O)cn1", "cytotoxicity at 10 µM": 0.069}
{"smiles": "CCOCCCNS(=O)(=O)c1ccc2c(c1)NC(=O)C(C)O2", "note": "(configuration not stated)", "cytotoxicity at 10 µM": -3.57}
{"smiles": "O=C(O)c1cnc(N2CCC(c3nccn3CC3CC3)CC2)c(Cl)c1", "cytotoxicity at 10 µM": -9.98}
{"smiles": "CC(=O)N1Cc2ccccc2C[C@H]1C(=O)N(C)Cc1ccccn1", "cytotoxicity at 10 µM": 6.17}
{"smiles": "CCOCC(=O)Nc1nccn1Cc1ccc(Br)cc1", "cytotoxicity at 10 µM": -44.8}
{"smiles": "OCc1ccc(CN2CCC(n3cc(-c4ccsc4)nn3)CC2)o1", "cytotoxicity at 10 µM": 6.77}
{"smiles": "CC1=C(C(=O)N(C)Cc2noc3c2CCCC3)C(C)NC(=O)N1", "note": "(configuration not stated)", "cytotoxicity at 10 µM": -0.844}
{"smiles": "Cc1ccc(CN(C(=O)NCc2nnc3n2CCCCC3)C2CC2)o1", "cytotoxicity at 10 µM": 9.35}
{"smiles": "CC(NC1(CNC(=O)C(C)(C)C#N)CCOCC1)c1ccccc1", "note": "(configuration not stated)", "cytotoxicity at 10 µM": 7.35}
{"smiles": "Cc1nn(C)c(C)c1C1CCCN1CC(=O)NC(C1CC1)C1CC1", "note": "(configuration not stated)", "cytotoxicity at 10 µM": -5.38}
{"smiles": "COc1ccc([C@@H](C)n2ccnc2-c2cc3n(n2)CCCNC3)cc1", "cytotoxicity at 10 µM": -8.48}
{"smiles": "CNC(=O)COc1ccc(CNCc2cc(F)ccc2F)cc1", "cytotoxicity at 10 µM": 3.53}
{"smiles": "Cc1ncc(C(=O)N2CCC(N3C[C@@H](C)O[C@@H](C)C3)CC2)c(=O)[nH]1", "cytotoxicity at 10 µM": 3.42}
{"smiles": "O=C(c1cccnc1)N1CCCC1C1CCN(Cc2ccccc2)CC1", "note": "(configuration not stated)", "cytotoxicity at 10 µM": -3.24}
{"smiles": "CN1CCOC[C@H]1c1nc(-c2ccccc2)c[nH]1", "cytotoxicity at 10 µM": -7.24}
{"smiles": "CCC(Nc1nnnn1-c1ccccc1)C(=O)Nc1ccccc1C", "note": "(configuration not stated)", "cytotoxicity at 10 µM": -13.1}
{"smiles": "CC(=O)N(Cc1ccsc1)c1ccccc1", "cytotoxicity at 10 µM": -1.74}
{"smiles": "CCOC(=O)c1sc2ccsc2c1CNC(=O)CCOC", "cytotoxicity at 10 µM": -16.7}
{"smiles": "Cn1c(C(F)(F)F)nn(CCNC(=O)Nc2ccccc2Cl)c1=O", "cytotoxicity at 10 µM": 13.4}
{"smiles": "CC(NC(=O)CCNC(=O)c1ccoc1)c1ccccc1", "note": "(configuration not stated)", "cytotoxicity at 10 µM": 5.66}
{"smiles": "O=c1oc(-c2ccccc2)nn1CN1CCC(N2CCCCC2)CC1", "cytotoxicity at 10 µM": 6.64}
{"smiles": "CO[C@@H]1CCN(S(=O)(=O)N(C)C)[C@@H]2CN(Cc3cccnc3)C[C@@H]21", "cytotoxicity at 10 µM": -1.91}
{"smiles": "CCC1CCCN(S(=O)(=O)c2cnc3onc(C)c3c2)C1", "note": "(configuration not stated)", "cytotoxicity at 10 µM": 4.72}
{"smiles": "Cc1ccc(NCc2ncc(C(C)(C)C)o2)c(Cl)c1", "cytotoxicity at 10 µM": -15.4}
{"smiles": "CCn1c(C2CCN(C(=O)c3cc(CC(C)C)no3)CC2)nn(C)c1=O", "cytotoxicity at 10 µM": -2.51}
{"smiles": "COc1cccc(C2CCCN2Cc2nnnn2C2CC2)c1", "note": "(configuration not stated)", "cytotoxicity at 10 µM": 4.17}
{"smiles": "Fc1ccccc1Cc1noc(CN2CCC(C3CCCCC3)C2)n1", "note": "(configuration not stated)", "cytotoxicity at 10 µM": 0.372}
{"smiles": "c1cc(-c2cncc(C3CCNCC3)n2)n[nH]1", "cytotoxicity at 10 µM": 3.42}
{"smiles": "CN(C)CCOc1ccc(CNC(=O)c2cccc(Cl)c2Cl)cc1", "cytotoxicity at 10 µM": 15.5}
{"smiles": "O=C(CN1CCOCC1CC(=O)c1ccco1)NCc1ccccn1", "note": "(configuration not stated)", "cytotoxicity at 10 µM": -4.92}
{"smiles": "CCCN(Cc1nc(-c2ccc(F)c(OC)c2)oc1C)CC1CCCO1", "note": "(configuration not stated)", "cytotoxicity at 10 µM": -1.03}
{"smiles": "NC(=O)NC1CCN(Cc2ccc(Br)c(F)c2)CC1", "cytotoxicity at 10 µM": -1.57}
{"smiles": "CNC(=O)[C@@H]1CN(Cc2ccccc2)C[C@H]1C(=O)c1ccc(F)cc1", "cytotoxicity at 10 µM": -0.17}
{"smiles": "CC(C)NC(=O)Nc1nc2c(s1)CN(C(=O)NCc1cccs1)CC2", "cytotoxicity at 10 µM": 33}
{"smiles": "Cc1cc(SC(C)(C)C)ccc1NC(=O)CNC(N)=O", "cytotoxicity at 10 µM": 7.94}
{"smiles": "CN1CCN(C2CCN(CC(O)c3ccccc3F)CC2)C1=O", "note": "(configuration not stated)", "cytotoxicity at 10 µM": -0.275}
{"smiles": "CCC(NC(=O)NCc1nncn1CC)c1ccc(OC)cc1", "note": "(configuration not stated)", "cytotoxicity at 10 µM": 1.97}
{"smiles": "CN1C(=O)C(C)(C)COc2cc(NS(=O)(=O)c3ccccc3F)ccc21", "cytotoxicity at 10 µM": -5.08}
{"smiles": "CC(C)c1nc2c(n1C)CCN(Cc1nc(-c3cccnc3)no1)C2", "cytotoxicity at 10 µM": -1.43}
{"smiles": "CN(Cc1cc(Br)c2c(c1)OCO2)Cc1cscn1", "cytotoxicity at 10 µM": -12.2}
{"smiles": "CN(C)S(=O)(=O)N1CCC(Oc2ccccn2)CC1", "cytotoxicity at 10 µM": 13.6}
{"smiles": "COc1ccc(N2CCN(C[C@@H](C)CO)CC2=O)cc1", "cytotoxicity at 10 µM": 1.99}
{"smiles": "COCC(=O)NCCc1nc2cc(-c3ccc(OC)cc3)ncn2n1", "cytotoxicity at 10 µM": 10.5}
{"smiles": "CCc1[nH]ncc1C(=O)N1CCN(c2nccc(OC)n2)CC1", "cytotoxicity at 10 µM": 0.296}
{"smiles": "CCCS(=O)(=O)NCC1OCCc2cn(CC3CCOCC3)nc21", "note": "(configuration not stated)", "cytotoxicity at 10 µM": -5.6}
{"smiles": "c1ccn(Cc2nnc3n2CCCN(c2cnccn2)C3)c1", "cytotoxicity at 10 µM": -2.2}
{"smiles": "Cc1cc2nc(C(C)C)cc(N(C)CC3CCN(C(C)C)C3)n2n1", "note": "(configuration not stated)", "cytotoxicity at 10 µM": 7.26}
{"smiles": "O=C(c1ccco1)N1CCOCC2(C1)CN(c1cccnc1)C(=O)CO2", "note": "(configuration not stated)", "cytotoxicity at 10 µM": 5.88}
